# Test results published in article PMC3752840 (Journal of the American Chemical Society, 2013).
# Values joined by “and” are separate entries in the source; they are usually repeats but may differ in a detail not shown here. Equal values may be shown once. Square brackets hold non-standard residues; d marks the D form. Peptide text beside a SMILES is read from it. * marks the point of attachment. Heptanoyl = CCCCCCC(=O)*; Octanoyl = CCCCCCCC(=O)*
# How the values were obtained:
# [1] = target: T1, papain (Carica papaya, UniProt P00784); test: biochemical
# T1 sequence (P00784 134-345): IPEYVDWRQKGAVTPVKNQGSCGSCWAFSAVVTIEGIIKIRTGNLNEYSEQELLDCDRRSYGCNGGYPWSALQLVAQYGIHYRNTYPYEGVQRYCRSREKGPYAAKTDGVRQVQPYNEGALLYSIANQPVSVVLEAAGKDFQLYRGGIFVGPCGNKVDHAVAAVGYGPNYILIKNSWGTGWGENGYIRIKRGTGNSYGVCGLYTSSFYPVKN
# [2] = target: human 20S proteasome, caspase-like activity (Homo sapiens, UniProt P28072); test: Proteasome inhibition assay, caspase-like activity; format: biochemical
# In short: (§1)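 Human 20S proteasome (1 nM) in 10 mM Tris-HCl, 0.035% SDS, pH 7.4, preincubated with test compound for 15 min at RT. Fluorogenic substrate then added at 5 µM: Suc-LLVY-AMC for chymotrypsin-like activity, Z-LLE-AMC for caspase-like activity. Fluorescence read at 380/460 nm; IC50 calculated from initial rates.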
# [3] = tested on: U-937 histiocytic lymphoma cell line; format: cell-based, human; settings: 72 h
# [4] = target: human 20S proteasome, chymotrypsin-like activity (Homo sapiens, UniProt P28074); test: Proteasome inhibition assay, chymotrypsin-like activity; format: biochemical
# In short: as §1
# [5] = target: T2, human calpain-I (Homo sapiens, UniProt P07384); test: Calpain IC50, Suc-LLVY-AMC fluorescence assay; format: biochemical
# T2 sequence (P07384 1-714): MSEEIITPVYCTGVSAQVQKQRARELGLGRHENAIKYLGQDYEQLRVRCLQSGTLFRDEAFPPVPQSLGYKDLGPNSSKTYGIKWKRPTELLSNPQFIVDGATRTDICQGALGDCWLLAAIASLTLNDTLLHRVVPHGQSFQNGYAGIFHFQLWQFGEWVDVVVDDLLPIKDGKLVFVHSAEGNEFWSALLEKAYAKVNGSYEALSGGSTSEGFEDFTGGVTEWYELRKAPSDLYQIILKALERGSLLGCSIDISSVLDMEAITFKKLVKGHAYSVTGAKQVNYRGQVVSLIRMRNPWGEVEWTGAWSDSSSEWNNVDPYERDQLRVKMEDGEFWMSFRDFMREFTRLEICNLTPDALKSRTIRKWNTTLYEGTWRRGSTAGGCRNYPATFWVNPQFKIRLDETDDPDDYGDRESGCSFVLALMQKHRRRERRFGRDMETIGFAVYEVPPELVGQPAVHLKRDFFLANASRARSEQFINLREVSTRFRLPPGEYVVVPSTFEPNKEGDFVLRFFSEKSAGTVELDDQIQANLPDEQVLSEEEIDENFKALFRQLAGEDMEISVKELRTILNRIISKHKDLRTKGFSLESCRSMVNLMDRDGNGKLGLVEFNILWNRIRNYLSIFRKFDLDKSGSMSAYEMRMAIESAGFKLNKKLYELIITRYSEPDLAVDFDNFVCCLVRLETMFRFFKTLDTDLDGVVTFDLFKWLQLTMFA
# T2 sequence (P04632 1-268 partner): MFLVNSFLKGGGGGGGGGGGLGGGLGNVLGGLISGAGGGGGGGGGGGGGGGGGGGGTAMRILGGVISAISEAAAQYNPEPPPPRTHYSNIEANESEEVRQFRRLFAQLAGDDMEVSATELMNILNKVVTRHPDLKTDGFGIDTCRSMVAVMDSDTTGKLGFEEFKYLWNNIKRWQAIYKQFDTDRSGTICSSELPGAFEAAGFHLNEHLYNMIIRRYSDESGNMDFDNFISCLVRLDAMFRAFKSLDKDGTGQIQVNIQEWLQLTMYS
# [6] = tested on: FR4 multiple myeloma cell line; format: cell-based, human; settings: 72 h
# [7] = tested on: MM.M1S multiple myeloma cell line; format: cell-based, human; settings: 72 h, CellTiter-Glo; compound 3 no inhibition up to 80 µM
# [8] = target: human 20S proteasome (Homo sapiens, UniProt P28072+P28074); test: Proteasome inhibition assay; format: biochemical; settings: two proteasome activities, which is which not stated
# [9] = CellTiter-Glo, compound 3 no inhibition up to 80 µM
Compound,IC50 [1] [nM],IC50 [2] [nM],IC50 [3] [nM],IC50 [4] [nM],IC50 [5] [nM],IC50 [6] [nM],"IC50 cell line FR4 [6, 9]",IC50 cell line MM.M1S [7],"IC50 cell line U-937 [3, 9]",fold higher potency against the proteasome than 1 and 2 [8]
CCCCCCCC(=O)N[C@H](C(=O)N[C@@H](CCC(N)=O)C(=O)N[C@H](C(=O)N[C@H](CCC(N)=O)C(=O)N[C@H](C(=O)N[C@H](C=O)Cc1ccccc1)C(C)C)[C@@H](C)CC)[C@@H](C)CC [Compound 1] (Octanoyl-IQI[dQ]VF-aldehyde; N-terminus assumed),160 ± 40,2300 ± 200,13000 ± 1000,4900 ± 300,2900 ± 300,–,–,–,–,–
CCCCCCC(=O)N[C@H](C(=O)N[C@@H](CCC(N)=O)C(=O)N[C@H](C(=O)N[C@H](CCC(N)=O)C(=O)N[C@H](C(=O)N[C@H](C=O)Cc1ccccc1)[C@@H](C)CC)[C@@H](C)CC)[C@@H](C)CC [Compound 2] (Heptanoyl-IQI[dQ]IF-aldehyde; N-terminus assumed),350 ± 30,2300 ± 700,–,3300 ± 300,2700 ± 400,30000 ± 10000,–,–,–,–
CC[C@H](C)[C@H](N)C(=O)N[C@@H](CCC(N)=O)C(=O)N[C@H](C(=O)N[C@H](CCC(N)=O)C(=O)N[C@H](C(=O)N[C@H](C=O)Cc1ccccc1)C(C)C)[C@@H](C)CC [Compound 3] (H-IQI[dQ]VF-aldehyde),70 ± 10,330 ± 70,–,430 ± 80,1800 ± 300,–,No inhibition,No inhibition,No inhibition,6 fold and 10 fold
